Experimental data gathered from unrelated publications.
Compare with care: the assays were run in different laboratories.
Target: Acetylcholinesterase (ache, Electrophorus electricus, UniProt O42275)
Observed: enzyme activity
Action: inhibitor
Technique: Ellman

`CCN(C)C(=O)Oc1ccc(CCC(=O)N2CCC(Cc3ccccc3)CC2)cc1` gave an IC50 of 6.1 µM.
With `CC(C)(C)OC(=O)NC1CCCN(C(=O)C=Cc2ccccc2)C1` (stereo not shown) the IC50 was 39.4 µM.
For `CCN(C)C(=O)Oc1ccc(/C=C/C(=O)NC2CCN(Cc3ccccc3)CC2)cc1`, the IC50 was 1.8 µM.
With `COc1ccc(-c2nnc(-c3ccc(OCc4cn(Cc5ccc(Cl)cc5)nn4)cc3)o2)cc1` the IC50 was greater than 100 µM.
The IC50 of `CC(C)(C)OC(=O)NC1CCCN(C(=O)/C=C/c2ccccc2Br)C1` (stereo not shown) is reported as 46.3 µM.
With `O=[N+]([O-])c1ccc(-c2nnc(-c3ccc(OCc4cn(Cc5ccc(Br)cc5)nn4)cc3)o2)cc1` the IC50 was greater than 100 µM.
With `CC(C)(C)OC(=O)NC1CCCN(C(=O)/C=C/c2cccc(F)c2)C1` (stereo not shown) the IC50 was 37.7 µM.
`COc1ccc(-c2nnc(-c3ccc(OCc4cn(Cc5ccc(C)cc5)nn4)cc3)o2)cc1` has an IC50 of greater than 100 µM.
With `COc1cc(CCC(=O)N2CCC(Cc3ccccc3)CC2)ccc1OC(=O)N1CCOCC1` the IC50 was 7.2 µM.
For `COc1ccccc1/C=C/C(=O)N1CCCC(NC(=O)OC(C)(C)C)C1` (stereo not shown), the IC50 was greater than 50 µM.
For `CCN(CC)C(=O)Oc1ccc(/C=C/C(=O)NC2CCN(Cc3ccccc3)CC2)cc1OC`, the IC50 was 2.3 µM.
`CCOc1ccc(/C=C/C(=O)N2CCCC(NC(=O)OC(C)(C)C)C2)cc1OC` (stereo not shown) gave an IC50 of 35.2 µM.
The IC50 of `Fc1ccc(Cn2cc(COc3ccc(-c4nnc(-c5ccc(F)cc5)o4)cc3)nn2)cc1` is reported as greater than 100 µM.
`COc1ccc(OC)c(/C=C/C(=O)N2CCCC(NC(=O)OC(C)(C)C)C2)c1` (stereo not shown) has an IC50 of 41.5 µM.
For `O=C(O)C(/C=C/c1ccc(Cl)cc1)=N\Nc1nc(-c2ccccc2)cs1`, the IC50 was 0.855 µM.
For `Brc1ccc(Cn2cc(COc3ccc(-c4nnc(-c5ccccc5)o4)cc3)nn2)cc1`, the IC50 was greater than 100 µM.
The IC50 of `CCN(C)C(=O)Oc1ccc(CCC(=O)N2CCN(Cc3ccccc3)CC2)cc1` is reported as 7.8 µM.
`CC(C)(C)OC(=O)NC1CCCN(C(=O)/C=C/c2ccc(Br)cc2)C1` (stereo not shown) has an IC50 of greater than 50 µM.
The IC50 of `Cc1ccc(Cn2cc(COc3ccc(-c4nnc(-c5ccc(F)cc5)o4)cc3)nn2)cc1` is reported as greater than 100 µM.
`CCN(C)C(=O)Oc1ccc(CCC(=O)N(CC)CC)cc1OC` gave an IC50 of 19.5 µM.
For `COc1ccc(/C=C/C(=O)N2CCCC(NC(=O)OC(C)(C)C)C2)cc1` (stereo not shown), the IC50 was greater than 50 µM.
With `CCN(C)C(=O)Oc1ccc(CCC(=O)N2CCC(CCCc3ccccc3)CC2)cc1OC` the IC50 was 15.2 µM.
The IC50 of `O=C(O)C(/C=C/c1c(Cl)cccc1Cl)=N\Nc1nc(-c2ccc(F)cc2)cs1` is reported as 0.299 µM.
For `Cc1ccc(Cn2cc(COc3ccc(-c4nnc(-c5ccccc5)o4)cc3)nn2)cc1`, the IC50 was greater than 100 µM.
`CCN(C)C(=O)Oc1ccc(CCC(=O)N2CCN(Cc3ccccc3)CC2)cc1OC` has an IC50 of 12.2 µM.
